From ChEMBL document CHEMBL4017549, “Structural Basis of Inhibition of ERα-Coactivator Interaction by High-Affinity N-Terminus Isoaspartic Acid Tethered Helical Peptides” (J Med Chem, 2017)
Activity calls are given as the source filed them. The calls are words filed in the database; no cut-off is given here. Peptide text beside a SMILES is read from it. * marks the point of attachment. FITC = O=C1OC2(c3ccc(O)cc3Oc3cc(O)ccc32)c2ccc(NC(=S)*)cc21; βAla = NCCC(=O)O

Columns and labels:
[1] = species on record: Homo sapiens; experiment: Selectivity ratio of Kd for recombinant human GST-tagged PGR LBD ([…] residues) to Kd for recombinant human ERalpha LBD (301 to 553 residues)
How it was run: (§1)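 Ratio of KD values, each from fluorescence polarization of 10 nM FITC-peptide titrated with the respective LBD after 40 min in the dark at 298 K, with the matching ligand in buffer (10 μM 17β-estradiol, progesterone or vitamin D3).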

[2] = biological target: T1, Estrogen receptor (Homo sapiens) (UniProt P03372); experiment: Binding affinity to recombinant human GFP-fused ERalpha LBD (301 to 553 residues) expressed in Escherichia coli BL21(DE3) in presence of ERalpha inhibitor 4-hydroxytamoxifen by ITC
T1 sequence (whole entry): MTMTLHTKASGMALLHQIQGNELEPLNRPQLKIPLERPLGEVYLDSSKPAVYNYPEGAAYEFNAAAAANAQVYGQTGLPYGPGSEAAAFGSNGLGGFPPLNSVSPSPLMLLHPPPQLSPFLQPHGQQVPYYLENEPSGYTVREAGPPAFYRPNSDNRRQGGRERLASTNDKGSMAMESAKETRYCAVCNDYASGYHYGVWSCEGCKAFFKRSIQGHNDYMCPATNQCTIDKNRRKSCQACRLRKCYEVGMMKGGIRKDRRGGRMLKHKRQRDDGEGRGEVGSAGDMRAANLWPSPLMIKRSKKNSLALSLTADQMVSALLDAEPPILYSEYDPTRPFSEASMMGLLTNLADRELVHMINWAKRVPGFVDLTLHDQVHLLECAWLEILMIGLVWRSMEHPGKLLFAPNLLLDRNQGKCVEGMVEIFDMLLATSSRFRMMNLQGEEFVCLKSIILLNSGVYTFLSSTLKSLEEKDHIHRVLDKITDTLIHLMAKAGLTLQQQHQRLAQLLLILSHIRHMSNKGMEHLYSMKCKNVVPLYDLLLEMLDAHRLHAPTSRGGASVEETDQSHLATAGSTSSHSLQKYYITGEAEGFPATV
How it was run: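 ITC at 25 °C. 50 μM peptide injected in 2 μL steps into 5 μM ERα LBD in 50 mM Tris pH 8.0, 150 mM NaCl, 1 mM TCEP containing 0.1 mM 4-hydroxytamoxifen instead of estradiol. Isotherm fitted.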

[3] = biological target: T2, Estrogen receptor (Homo sapiens, UniProt P03372); experiment: Binding affinity to recombinant human GFP-fused ERalpha LBD (301 to 553 residues) expressed in Escherichia coli BL21(DE3) after 40 mins in presence of 17beta-estradiol by fluorescence polarization assay
T2 sequence (P03372 whole entry): T1 sequence (whole entry)

[4] = Drug uptake in human U2OS cells assessed per million cells at 5 uM after 3 hrs by FACS analysis; assay type: ADME, cell-based
How it was run: (§2)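 Adherent cells seeded overnight, then exposed to 5 μM FITC-labelled peptide or DMSO in FBS-free medium, 3 h, 37 °C. After PBS washes (three), about 10000 cells per sample analysed by flow cytometry; mean cellular fluorescence intensity calculated. More than two independent experiments, SEM.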

[5] = biological target: T3, Vitamin D3 receptor (Homo sapiens, UniProt P11473); experiment: Binding affinity to recombinant human GST-tagged VDR LBD (156 to 453 residues) expressed in Echerichia coli BL21 star (DE3) after 40 mins in presence of vitamin D3 by fluorescence polarization assay
T3 sequence (P11473 whole entry): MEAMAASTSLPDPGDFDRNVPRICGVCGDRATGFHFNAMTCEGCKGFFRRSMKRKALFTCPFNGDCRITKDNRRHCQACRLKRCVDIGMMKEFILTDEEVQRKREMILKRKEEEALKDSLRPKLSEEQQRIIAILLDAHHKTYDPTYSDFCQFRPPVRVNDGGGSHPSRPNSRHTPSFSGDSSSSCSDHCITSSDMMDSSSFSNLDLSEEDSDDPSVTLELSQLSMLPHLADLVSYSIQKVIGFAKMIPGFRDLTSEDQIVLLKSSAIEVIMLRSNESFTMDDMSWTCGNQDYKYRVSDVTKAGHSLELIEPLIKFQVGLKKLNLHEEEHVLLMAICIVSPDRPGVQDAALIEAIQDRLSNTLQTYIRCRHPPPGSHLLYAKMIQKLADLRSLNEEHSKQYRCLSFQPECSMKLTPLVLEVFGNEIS
How it was run: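 GST-VDR LBD titrated into 10 nM final FITC-labelled peptide in 20 mM Tris-HCl pH 8.0, 150 mM NaCl, 5% glycerol, 1 mM TCEP containing 10 μM vitamin D3. 40 min dark incubation, polarization at 298 K (ex 480/em 535 nm). KD by nonlinear regression.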

[6] = biological target: T1, Estrogen receptor (Homo sapiens); experiment: Binding affinity to recombinant human GFP-fused ERalpha LBD (301 to 553 residues) expressed in Escherichia coli BL21(DE3) in presence of 17beta-estradiol by ITC
How it was run: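 ITC at 25 °C. 2 μL injections of 50 μM peptide into 5 μM ERα LBD in 50 mM Tris pH 8.0, 150 mM NaCl, 1 mM TCEP, 0.1 mM 17β-estradiol. Binding isotherm fitted for affinity.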

[7] = species on record: Homo sapiens; experiment: Selectivity ratio of Kd for recombinant human GST-tagged VDR LBD (156 to 453 residues) to Kd for recombinant human ERalpha LBD (301 to 553 residues); how it was run: as §1
[8] = biological target: T4, Progesterone receptor (Homo sapiens, UniProt P06401); experiment: Binding affinity to recombinant human GST-tagged PGR LBD (678 to 933 residues) expressed in Escherichia coli BL21 star(DE3) after 40 mins in presence of progesterone by fluorescence polarization assay
T4 sequence (P06401 whole entry): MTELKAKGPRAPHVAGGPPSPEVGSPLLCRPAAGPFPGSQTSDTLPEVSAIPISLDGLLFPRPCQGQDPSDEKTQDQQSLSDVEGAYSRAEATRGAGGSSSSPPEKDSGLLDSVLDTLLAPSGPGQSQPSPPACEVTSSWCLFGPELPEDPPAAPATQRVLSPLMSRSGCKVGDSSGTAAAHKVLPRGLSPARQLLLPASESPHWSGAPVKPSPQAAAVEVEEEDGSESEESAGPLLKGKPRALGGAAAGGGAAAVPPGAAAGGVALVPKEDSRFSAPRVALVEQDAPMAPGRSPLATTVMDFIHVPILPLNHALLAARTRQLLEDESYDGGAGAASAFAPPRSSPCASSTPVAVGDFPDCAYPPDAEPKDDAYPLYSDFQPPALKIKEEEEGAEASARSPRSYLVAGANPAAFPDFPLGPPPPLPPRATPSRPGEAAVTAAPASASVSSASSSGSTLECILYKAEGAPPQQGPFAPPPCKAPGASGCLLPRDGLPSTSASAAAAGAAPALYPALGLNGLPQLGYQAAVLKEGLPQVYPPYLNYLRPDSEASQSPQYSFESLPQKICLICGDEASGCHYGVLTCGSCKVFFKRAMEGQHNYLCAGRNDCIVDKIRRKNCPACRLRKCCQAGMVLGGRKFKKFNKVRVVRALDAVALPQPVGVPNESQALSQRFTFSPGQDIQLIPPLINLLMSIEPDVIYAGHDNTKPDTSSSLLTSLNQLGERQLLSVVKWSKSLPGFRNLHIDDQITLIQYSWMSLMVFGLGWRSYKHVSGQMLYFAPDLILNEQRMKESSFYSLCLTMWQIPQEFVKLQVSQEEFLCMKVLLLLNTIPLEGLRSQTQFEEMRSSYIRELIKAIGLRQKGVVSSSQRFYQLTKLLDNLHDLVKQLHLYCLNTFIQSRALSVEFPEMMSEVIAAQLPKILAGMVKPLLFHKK
How it was run: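 FITC-labelled peptide at 10 nM final with increasing GST-PgR LBD in 20 mM Tris-HCl pH 8.0, 150 mM NaCl, 5% glycerol, 1 mM TCEP plus 10 μM progesterone. 40 min dark incubation, polarization at 298 K (ex 480/em 535 nm). KD by nonlinear regression against protein concentration.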

[9] = biological target: Estrogen receptor beta (Homo sapiens, UniProt Q92731); experiment: Binding affinity to recombinant human GFP-fused ERbeta LBD (259 to 498 residues) expressed in Escherichia coli BL21(DE3) after 40 mins in presence of 17beta-estradiol by fluorescence polarization assay
How it was run: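 FITC-labelled peptide at 10 nM final, titrated with increasing purified LBD (ERβ LBD carrying C334S, C369S, C481S) in 20 mM Tris-HCl pH 8.0, 150 mM NaCl, 5% glycerol, 1 mM TCEP with 10 μM 17β-estradiol. Incubated 40 min in the dark, polarization read at 298 K (ex 480/em 535 nm). KD from nonlinear regression of polarization versus protein concentration.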

[10] = Drug uptake in human MCF7 cells at 5 uM after 3 hrs in presence of 10 nM E2 by DAPI-staining based confocal laser scanning microscopic analysis; conditions: mcf7, 3 h
[11] = Drug uptake in human MCF7 cells assessed per million cells at 5 uM after 3 hrs by FACS analysis; assay type: ADME, cell-based; conditions: mcf7, 3 h; how it was run: as §2
[12] = species on record: Homo sapiens; experiment: Selectivity ratio of Kd for recombinant human ERbeta LBD (259 to 498 residues) to Kd for recombinant human ERalpha LBD (301 to 553 residues); how it was run: as §1

Estrogen receptor beta, sequence (Q92731 whole entry, the tested form may be a part): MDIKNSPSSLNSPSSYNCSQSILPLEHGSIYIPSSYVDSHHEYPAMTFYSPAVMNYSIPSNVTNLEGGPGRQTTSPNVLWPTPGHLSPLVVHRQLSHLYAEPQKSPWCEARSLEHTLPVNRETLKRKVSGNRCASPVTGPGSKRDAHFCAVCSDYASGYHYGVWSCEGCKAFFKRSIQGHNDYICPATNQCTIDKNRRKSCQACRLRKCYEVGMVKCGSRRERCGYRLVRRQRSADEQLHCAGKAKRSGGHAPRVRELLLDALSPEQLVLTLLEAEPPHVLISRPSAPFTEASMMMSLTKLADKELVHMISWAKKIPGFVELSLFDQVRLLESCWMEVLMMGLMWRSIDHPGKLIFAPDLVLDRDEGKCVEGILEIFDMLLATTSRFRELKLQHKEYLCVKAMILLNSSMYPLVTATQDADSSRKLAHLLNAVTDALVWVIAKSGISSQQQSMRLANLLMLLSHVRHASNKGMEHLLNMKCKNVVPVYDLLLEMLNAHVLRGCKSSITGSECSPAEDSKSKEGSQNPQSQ

CC[C@H](C)[C@H](NC(=O)[C@H](CCCCN)NC(=O)[C@H](Cc1cnc[nH]1)NC(=O)CCNC(=S)Nc1ccc2c(c1)C(=O)OC21c2ccc(O)cc2Oc2cc(O)ccc21)C(=O)N[C@@H](CC(C)C)C(=O)N[C@@H](Cc1cnc[nH]1)C(=O)N[C@@H](CCCNC(=N)N)C(=O)N[C@@H](CC(C)C)C(=O)N[C@@H](CC(C)C)C(=O)N[C@@H](CCC(N)=O)C(N)=O ({FITC-βAla}-HKILHRLLQ-NH2)
Selectivity ratio [1]: 0.7
Activity [2]: inactive
Kd [3]: 118 nM
Drug uptake [4]: Active
Kd [5]: 142 nM
Activity [6]: Active
Selectivity ratio [7]: 1.2
Kd [8]: 82 nM
Kd [9]: 213 nM
Drug uptake [10]: Not Active
Drug uptake [11]: Active
Selectivity ratio [12]: 1.8
